In ChEMBL document CHEMBL1122613, “A water-soluble cholesteryl-containing trisgalactoside: synthesis, properties, and use in directing lipid-containing particles to the liver” (J Med Chem, 1984):

Tests used:
Rattus norvegicus [1] = assay: Amount of [125I]- remaining in blood 10 min after administration of 0.65 nmol of compound/ug of [125I]- LDL protein in rats preinjected with Gal-N-Ac 110 mg; assay type: ADME, organism-based; conditions: in vivo
How it was run: (§1)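 110 mg 2-acetamido-2-deoxygalacto- or -glucopyranose was injected iv 1 min before the 125I-LDL, which had been preincubated 10 min at room temperature with compound (13 μg per 20 μg LDL-protein). Rats were pentobarbital-anesthetized males. Blood was taken at 10 min, and the liver was perfused with Ca2+-free Hanks and excised. Samples were γ-counted; blood totals assume 4 mL serum/100 g body weight; values are % injected dose.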

Rattus norvegicus [2] = organism: Rattus norvegicus; assay: Amount of 14C remaining in blood 120 min after injection of 0 mol of [14C]- sucrose containing liposomes with compound; assay type: ADME, organism-based; conditions: 2 h
Rattus norvegicus [3] = organism: Rattus norvegicus; assay: Amount of 14C remaining in blood 120 min after injection of 0.1 mol of [14C]- sucrose containing liposomes with compound; assay type: ADME, organism-based; conditions: 2 h
Rattus norvegicus [4] = assay: Amount of [125I]- remaining in blood 10 min after administration of 0 nmol of compound/ug of [125I]- LDL protein; assay type: ADME, organism-based
How it was run: (§2)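 Human LDL (d 1.019–1.063) was labeled with 125I. 20 μg LDL-protein was mixed with 0, 5 or 13 μg compound in water for 10 min at room temperature, then given iv to pentobarbital-anesthetized male rats. At 10 min, blood was taken by aortic puncture and the liver perfused via the portal vein (Ca2+-free Hanks, 14 mL/min, 8 min), then excised. Samples were γ-counted; results are % injected dose.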

Rattus norvegicus [5] = assay: Amount of [125I]- remaining in blood 10 min after administration of 0.05 nmol of compound/ug of [125I]- LDL protein; assay type: ADME, organism-based
Rattus norvegicus [6] = assay: Amount of [125I]- remaining in blood 10 min after administration of 0.25 nmol of compound/ug of [125I]- LDL protein; assay type: ADME, organism-based; how it was run: as §2
Rattus norvegicus [7] = assay: Amount of [125I]- remaining in blood 10 min after administration of 0.65 nmol of compound/ug of [125I]- LDL protein; assay type: ADME, organism-based; how it was run: as §2
Rattus norvegicus [8] = assay: Amount of [125I]- remaining in blood 10 min after administration of 0.65 nmol of compound/ug of [125I]- LDL protein in rat preinjected with Glc-N-Ac 110 mg; assay type: ADME, organism-based; conditions: in vivo; how it was run: as §1
[9] = [125I]- uptake in liver after perfusion on administration of 0 nmol of compound/ug of [125I]- LDL protein; assay type: ADME, tissue-based; conditions: rat; how it was run: as §2
[10] = [125I]- uptake in liver after perfusion on administration of 0.05 nmol of compound/ug of [125I]- LDL protein; assay type: ADME, tissue-based; conditions: rat
[11] = [125I]- uptake in liver after perfusion on administration of 0.25 nmol of compound/ug of [125I]- LDL protein; assay type: ADME, tissue-based; conditions: rat; how it was run: as §2
[12] = [125I]- uptake in liver after perfusion on administration of 0.65 nmol of compound/ug of [125I]- LDL protein; assay type: ADME, tissue-based; conditions: rat; how it was run: as §2
[13] = [125I]- uptake in liver after perfusion on administration of 0.65 nmol of compound/ug of [125I]- LDL protein in rats preinjected with Gal-N-Ac 110 mg; assay type: ADME, tissue-based; conditions: rat, in vivo; how it was run: as §1
[14] = [125I]- uptake in liver after perfusion on administration of 0.65 nmol of compound/ug of [125I]- LDL protein in rats preinjected with Glc-N-Ac 110 mg; assay type: ADME, tissue-based; conditions: rat, in vivo; how it was run: as §1
[15] = 14C uptake in liver after perfusion on administration of 0 mol of [14C]- sucrose containing liposomes with compound; assay type: ADME; conditions: rat
[16] = 14C uptake in liver after perfusion on administration of 0.1 mol of [14C]- sucrose containing liposomes with compound; assay type: ADME; conditions: rat

## CC(C)CCC[C@@H](C)[C@H]1CC[C@H]2[C@@H]3CC=C4C[C@@H](OC(=O)CCC(=O)NCC(=O)NC(CO[C@@H]5O[C@H](CO)[C@H](O)[C@H](O)[C@H]5O)(CO[C@@H]5O[C@H](CO)[C@H](O)[C@H](O)[C@H]5O)CO[C@@H]5O[C@H](CO)[C@H](O)[C@H](O)[C@H]5O)CC[C@]4(C)[C@H]3CC[C@]12C
Rattus norvegicus [1]
  Activity: 94%
Rattus norvegicus [2]
  Activity: 82%
Rattus norvegicus [3]
  Activity: 48%
Rattus norvegicus [4]
  Activity: 97%
Rattus norvegicus [5]
  Activity: 96%
Rattus norvegicus [6]
  Activity: 57%
Rattus norvegicus [7]
  Activity: 23%
Rattus norvegicus [8]
  Activity: 27%
[9]
  Activity: 1.9%
[10]
  Activity: 2%
[11]
  Activity: 33%
[12]
  Activity: 41%
[13]
  Activity: 3.2%
[14]
  Activity: 39%
[15]
  Activity: 3%
[16]
  Activity: 48%
